This note sets out measurements from ChEMBL document CHEMBL1909548, “Ligustrazine derivatives. Part 5: design, synthesis and biological evaluation of novel ligustrazinyloxy-cinnamic acid derivatives as potent cardiovascular agents” (Eur J Med Chem, 2011).

Broadly, the inhibition is the drop in the measured response relative to a control, in per cent. For orientation: EC50 means the concentration that produces a half-maximal response. What is called IC50 is the concentration at which inhibition is half-maximal.

The nature of assay [1]: Antiplatelet activity in rabbit platelet rich plasma assessed as inhibition rate of ADP-induced platelet aggregation at 200 uM after 5 mins by aggregometry. In kind it is functional. As to conditions: Oryctolagus cuniculus. A digest of the protocol:
(§1)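 Rabbit platelet-rich plasma obtained by centrifuging blood at 1000 rpm for 5 min. Platelet-poor plasma (3000 rpm, 15 min) served as the reference. Platelets were adjusted to 3×10¹¹/L. PRP was mixed with compound at final levels 400, 200, 100 or 50 and incubated at 37 °C for 5 min before aggregation was read. IC50 was derived by linear regression.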

Assay [2] relates to ECV-304. Briefly: Protection against H2O2-induced toxicity in human ECV304 cells assessed as proliferation rate pretreated for 24 hrs before H2O2 challenge measured after 12 hrs by MTT assay. It is filed as functional, cell-based. Put shortly: (§2)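 ECV-304 cells were seeded at 6×10³/well and grown to confluence. Cells were pretreated 24 h with compound in DMSO (final ≤0.05%), then given H2O2 (150) for 12 h at 37 °C, 5% CO2. MTT (5 mg/mL) was added for 4 h, formazan dissolved in DMSO, and A570 read. Proliferation rate = [OD(compd)−OD(H2O2)]/[OD(control)−OD(H2O2)]×100%. EC50 was calculated from proliferation rates by formula.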
On the technique in general: Tetrazolium dyes change colour on reduction, which living cells bring about.

The nature of assay [3]: Antiplatelet activity in rabbit platelet rich plasma assessed as inhibition rate of ADP-induced platelet aggregation at 400 uM after 5 mins by aggregometry. In kind it is functional. As to conditions: Oryctolagus cuniculus. A digest of the protocol: as §1
Assay [4] deals with ECV-304. Briefly: Protection against H2O2-induced toxicity in human ECV304 cells assessed as proliferation rate at 100 uM pretreated for 24 hrs before H2O2 challenge measured after 12 hrs by MTT assay. It is filed as functional. The settings on record: read-out: Activity. Put shortly:
as §2

Assay [5] concerns ECV-304. Briefly: Protection against H2O2-induced toxicity in human ECV304 cells assessed as proliferation rate at 50 uM pretreated for 24 hrs before H2O2 challenge measured after 12 hrs by MTT assay. It is filed as functional. As to conditions: read-out: Activity. A digest of the protocol:
as §2

Assay [6] relates to ECV-304. In words: Protection against H2O2-induced toxicity in human ECV304 cells assessed as proliferation rate at 12.5 uM pretreated for 24 hrs before H2O2 challenge measured after 12 hrs by MTT assay. In kind it is functional. As to conditions: read-out: Activity. A digest of the protocol:
as §2

Assay [7] deals with ECV-304. In words: Protection against H2O2-induced toxicity in human ECV304 cells assessed as proliferation rate at 25 uM pretreated for 24 hrs before H2O2 challenge measured after 12 hrs by MTT assay. In kind it is functional. As to conditions: read-out: Activity. Put shortly:
as §2

Assay [8] in a line: Antiplatelet activity in rabbit platelet rich plasma assessed as inhibition of ADP-induced platelet aggregation after 5 mins by aggregometry. It is filed as functional. As to conditions: Oryctolagus cuniculus. Put shortly:
as §1

Assay [9] in a line: Antiplatelet activity in rabbit platelet rich plasma assessed as inhibition rate of ADP-induced platelet aggregation at 50 uM after 5 mins by aggregometry. In kind it is functional. The settings on record: Oryctolagus cuniculus. Put shortly:
as §1

A short description of assay [10]: Antiplatelet activity in rabbit platelet rich plasma assessed as inhibition rate of ADP-induced platelet aggregation at 100 uM after 5 mins by aggregometry. In kind it is functional. As to conditions: Oryctolagus cuniculus. A digest of the protocol:
as §1

Assay [11] deals with ECV-304. Briefly: Ratio of Ligustrazine EC50 to compound EC50 for protection against H2O2-induced toxicity in human ECV304 cells pretreated for 24 hrs before H2O2 challenge measured after 12 hrs by MTT assay.

`CCOC(=O)/C=C/c1ccc(OCc2nc(C)c(C)nc2C)cc1`: in assay [1], the inhibition at 200 µM stood at 15.5%. In addition, the concentration for a half-maximal effect (EC50) with ECV-304 [2] was determined as 206 µM. In addition, in assay [3], the inhibition at 400 µM was determined as 22.7%. The growth at 100 µM with ECV-304 [4] is -7.56%. Also, the growth at 50 µM with ECV-304 [5] was -6.36%. Also, the growth at 12.5 µM in the assay with ECV-304 [6] is -1.79%. In the assay on ECV-304 [7], the growth at 25 µM is -10.8%. For the same molecule, in assay [8], the IC50 was greater than 2000 µM. For the same molecule, the inhibition at 50 µM in assay [9] came to 9.8%. The inhibition at 100 µM in assay [10] worked out at 11.9%.
For `Cc1nc(C)c(COc2ccc(/C=C/C(=O)O)cc2)nc1C`, the inhibition at 200 µM in [1] amounted to 29%. Besides, the concentration for a half-maximal effect (EC50) with ECV-304 [2] was 86 µM. Moreover, the inhibition at 400 µM in [3] was 27.6%. Also, the growth at 100 µM with ECV-304 [4] is 46.6%. Besides, in the assay with ECV-304 [5], the growth at 50 µM came to 90.4%. In addition, the growth at 12.5 µM in the assay with ECV-304 [6] is -55%. Also, the growth at 25 µM in the assay on ECV-304 [7] was 2.01%. For the same molecule, the concentration for half-maximal inhibition (IC50) in assay [8] was found to be 1400 µM. In addition, in assay [9], the inhibition at 50 µM turned out to be 18.8%. In [10], the inhibition at 100 µM was determined as 13.4%.
For the molecule `Cc1nc(C)c(COc2cccc(/C=C/C(=O)O)c2)nc1C`, the inhibition at 200 µM in assay [1] amounted to 57.2%. Further, the 50% effective concentration (EC50) in the assay on ECV-304 [2] stood at 20 µM. For the same molecule, the inhibition at 400 µM in assay [3] came out at 60.8%. The growth at 100 µM in the assay with ECV-304 [4] is 175%. Besides, the growth at 50 µM in the assay on ECV-304 [5] was 473%. Moreover, in the assay on ECV-304 [6], the growth at 12.5 µM is 306%. The growth at 25 µM in the assay with ECV-304 [7] was 378%. Also, the IC50 in [8] is 161 µM. Besides, in the assay with ECV-304 [11], the “EC50 ratio (TMP/compound)” value stood at 30. For the same molecule, the inhibition at 50 µM in [9] was 30%. Further, the inhibition at 100 µM in assay [10] was found to be 46.6%.
